# Measured values gathered from unrelated publications.
# Compare with care: the assays were run in different laboratories.
# Target: Platelet-derived growth factor receptor beta (PDGFRB, Homo sapiens, UniProt P09619)
Compound,effect on,mode,technique,tested at,measurement,result
NS(=O)(=O)c1cc(NC(=O)Cc2ccccc2)ccc1Oc1cccc(Cl)c1,cell-free assay,,competition with immobilised ligand,1 µM,remaining binding,76%
CCN(CC)CCNC(=O)c1c(C)[nH]c(/C=C2\C(=O)Nc3ccc(F)cc32)c1C,cell-free assay,,,0.5 µM,remaining signal,17.6%
CC(C)(O)[C@H]1CC[C@H](Nc2ccc3ncc(-c4cccc(C(F)(F)F)c4)n3n2)CC1,enzyme activity,inhibitor,,1 µM,remaining activity,81%
COc1cc2nccc(Oc3ccc(NC(=O)c4c5n(n(-c6ccc(F)cc6)c4=O)CCCC5)cc3)c2cc1OC,enzyme activity,inhibitor,,0.1 µM,inhibition,6%
CC(C)(C)c1nc2c(s1)c1nc(N)ncc1c1ccc(NS(=O)(=O)c3c(F)cccc3F)c(F)c12,enzyme activity,inhibitor,radiometric,1 µM,remaining activity,105%
CS(=O)(=O)Nc1cccc(-c2csc(NC(=O)CSc3nc4nccnc4c(=O)n3CCc3ccccc3)n2)c1,enzyme activity,inhibitor,,10 µM,inhibition,7%
O=C1Nc2ccc(Cl)cc2C1=Cc1cc(Cl)c(O)c(Cl)c1,cell-free assay,,,0.5 µM,remaining signal,76.9%
O=C(NCCCC1CCCCC1)c1ccc(CNC(=O)c2cnn(-c3ccccc3)c2C(F)(F)F)cc1,cell-free assay,,competition with immobilised ligand,0.1 µM,remaining binding,100%
Cc1sc(C(=O)NC2COC2)cc1-n1cc(NC(=O)Nc2c(F)cccc2Cl)cn1,enzyme activity,inhibitor,,10 µM,remaining activity,97.9%
Cc1ccc(Nc2nccc(N(C)c3ccc4c(C)n(C)nc4c3)n2)cc1S(N)(=O)=O,enzyme activity,inhibitor,,0.3 µM,inhibition,64%
COc1cc2ncnc(Nc3ccc(Oc4ccccc4)cc3C)c2cc1OC,enzyme activity,inhibitor,,1 µM,inhibition,2%
Fc1cccc(-n2cnc3c(NCc4nc5c(F)c(F)ccc5[nH]4)nc(N4CCOCC4)nc32)c1,binding,,competition with immobilised ligand,10 µM,binding vs control,91%
COc1cc2c(cc1OC)-c1[nH]nc(Nc3cccc(F)c3)c1C2,cell-free assay,,,0.5 µM,remaining signal,45.3%
COc1cccc(CNC(=O)c2nc3scc(COCc4ccc(C(=O)O)cc4)c3c(=O)[nH]2)c1,cell-free assay,,competition with immobilised ligand,1 µM,remaining binding,99%
O=c1cc(-c2cccc3c2Sc2ccccc2S3)oc(N2CCOCC2)c1,enzyme activity,inhibitor,,0.5 µM,remaining activity,102%
CCCOc1ccc([C@H]2[C@H](C(=O)O)[C@@H](c3ccc4c(c3)OCO4)CN2CC(=O)Nc2c(CC)cccc2CC)cc1,cell-free assay,,competition with immobilised ligand,1 µM,remaining binding,100%
CNC(=O)c1cc(Oc2ccc(NC(=O)Nc3ccc(Cl)c(C(F)(F)F)c3)cc2)ccn1,cell-free assay,,,0.5 µM,remaining signal,12%
O=C(Nc1ccc(Oc2ccc(F)cc2)cc1)N1CCc2ncccc2[C@H]1c1ccc(F)cc1,cell-free assay,,competition with immobilised ligand,1 µM,remaining binding,100%
O=c1c2ccccc2[nH]c(=S)n1CCN1CCC(=C(c2ccc(F)cc2)c2ccc(F)cc2)CC1,enzyme activity,inhibitor,,0.5 µM,remaining activity,112%
CC/C(=N\NC(=O)NCc1cccc(O)c1)c1ccc(O)c(C)c1O,enzyme activity,inhibitor,,0.1 µM,inhibition,4.5%
Cc1ccc(C(=O)NCc2ccsc2)cc1C#Cc1cn(C(C)C)c2ncnc(N)c12,enzyme activity,inhibitor,,1 µM,activity vs control,20%
C=CC(=O)Nc1cc(Nc2nccc(Nc3cc(Cl)c(F)cc3C(C)(C)O)n2)c(OC)cc1N1CC[C@@H](N(C)C)C1,enzyme activity,inhibitor,,1 µM,inhibition,-2%
Cc1[nH]c(/C=C2\C(=O)Nc3ccc(F)cc32)c(C)c1C(=O)N[C@H]1CCN(C(=O)N(C)C)C1,enzyme activity,inhibitor,,1 µM,remaining activity,18%
Cn1nc(C(=O)NCc2ccc(C(=O)O)cc2)cc1-c1ccc2[nH]ccc2c1,cell-free assay,,competition with immobilised ligand,0.1 µM,remaining binding,96%
CCN(CC)c1ccc(C2=NNC(=O)CC2C)cc1[N+](=O)[O-] (centres unmarked),enzyme activity,inhibitor,,10 µM,remaining activity,6%
CC(C)(O)c1cncc(-c2nc3ccc(F)cc3n2C2CC2)c1,cell-free assay,,competition with immobilised ligand,1 µM,remaining binding,100%
Cc1ccc(NC(=O)c2ccc(C)c(C(F)(F)F)c2)cc1C#Cc1nn(C2CCC(O)CC2)c2ncnc(N)c12 (centres unmarked),cell-free assay,,,10 µM,remaining signal,87%
N#CCCc1ccc2c(c1)-c1[nH]c3ccc([N+](=O)[O-])cc3c1CC(=O)N2,cell-free assay,,,0.5 µM,remaining signal,83.9%
Cn1nc(C(F)(F)F)cc1-c1cnc(N2CCc3cc(S(=O)(=O)Nc4c(F)cc(Cl)cc4F)cc(N4CCCC4=O)c32)nc1,cell-free assay,,competition with immobilised ligand,1 µM,remaining binding,90%
